Measured values reported in ChEMBL document CHEMBL1833870, “Deconstruction of the α4β2 nicotinic acetylcholine receptor positive allosteric modulator desformylflustrabromine” (J Med Chem, 2011).
Counter-ions that a name gives are not always drawn. Activity calls are given as the source filed them. The calls are words filed in the database; no cut-off is given here.

What was measured:
[1] = target: Neuronal acetylcholine receptor subunit alpha-7 (Homo sapiens, UniProt P36544); assay: Antagonist activity at human alpha7 nAChR expressed in xenopus oocyte assessed as inhibition of acetylcholine-induced current by two-electrode voltage clamp assay; type: functional
In short: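 Xenopus stage IV oocytes were injected with human α7 cRNA (50 nL, 0.2 ng/nL) and kept 24–72 h at 19 °C. Recording was by two-electrode voltage clamp with ND-96 perfusion (pH 7.4) at 20 mL/min. Compound dissolved in ND-96 was co-applied with ACh, and inhibition of the ACh response was read. Concentration–response data were fit by non-linear regression.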

Homo sapiens = species on record: Homo sapiens; assay: Selectivity ratio of IC50 for human alpha7 nAChR to IC50 for human alpha4beta2 nAChR
[2] = target: T1, Neuronal acetylcholine receptor; alpha4/beta2 (Homo sapiens, UniProt P17787+P43681); assay: Agonist activity at human alpha4beta2 nACHR expressed in xenopus oocyte assessed as potentiation of acetylcholine-induced current by two electrode voltage clamp assay relative to acetylcholine; type: functional
In short: (§1)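 Human α4 and β2 cRNA injected into stage IV Xenopus oocytes (50 nL total at 0.2 ng/nL, subunit ratio as appropriate), then incubated 24–72 h at 19 °C. Two-electrode voltage clamp in a vertical flow chamber perfused with ND-96 (pH 7.4) at 20 mL/min. Compound in ND-96 was co-applied with ACh, and the enhancement of current was measured. Concentration–response curves were fit by non-linear regression.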

[3] = target: T1, Neuronal acetylcholine receptor; alpha4/beta2; assay: Agonist activity at human alpha4beta2 nACHR expressed in xenopus oocyte assessed as potentiation of acetylcholine-induced current by two electrode voltage clamp assay; type: functional; in short: as §1

T1 sequence (P17787 whole entry, the tested form may be a part): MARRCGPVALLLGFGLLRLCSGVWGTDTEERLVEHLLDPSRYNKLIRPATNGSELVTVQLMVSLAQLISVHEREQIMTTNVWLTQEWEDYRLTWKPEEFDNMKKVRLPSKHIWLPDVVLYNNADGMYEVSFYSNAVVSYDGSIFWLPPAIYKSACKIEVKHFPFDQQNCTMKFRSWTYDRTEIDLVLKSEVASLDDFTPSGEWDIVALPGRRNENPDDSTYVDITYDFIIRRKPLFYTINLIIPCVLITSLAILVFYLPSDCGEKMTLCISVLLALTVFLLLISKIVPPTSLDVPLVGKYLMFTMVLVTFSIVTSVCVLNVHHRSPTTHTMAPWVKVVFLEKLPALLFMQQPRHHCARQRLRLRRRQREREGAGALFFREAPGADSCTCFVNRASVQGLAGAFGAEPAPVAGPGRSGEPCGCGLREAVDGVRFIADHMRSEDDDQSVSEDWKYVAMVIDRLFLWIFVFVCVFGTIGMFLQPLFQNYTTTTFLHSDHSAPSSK
T1 sequence (P43681 whole entry, the tested form may be a part): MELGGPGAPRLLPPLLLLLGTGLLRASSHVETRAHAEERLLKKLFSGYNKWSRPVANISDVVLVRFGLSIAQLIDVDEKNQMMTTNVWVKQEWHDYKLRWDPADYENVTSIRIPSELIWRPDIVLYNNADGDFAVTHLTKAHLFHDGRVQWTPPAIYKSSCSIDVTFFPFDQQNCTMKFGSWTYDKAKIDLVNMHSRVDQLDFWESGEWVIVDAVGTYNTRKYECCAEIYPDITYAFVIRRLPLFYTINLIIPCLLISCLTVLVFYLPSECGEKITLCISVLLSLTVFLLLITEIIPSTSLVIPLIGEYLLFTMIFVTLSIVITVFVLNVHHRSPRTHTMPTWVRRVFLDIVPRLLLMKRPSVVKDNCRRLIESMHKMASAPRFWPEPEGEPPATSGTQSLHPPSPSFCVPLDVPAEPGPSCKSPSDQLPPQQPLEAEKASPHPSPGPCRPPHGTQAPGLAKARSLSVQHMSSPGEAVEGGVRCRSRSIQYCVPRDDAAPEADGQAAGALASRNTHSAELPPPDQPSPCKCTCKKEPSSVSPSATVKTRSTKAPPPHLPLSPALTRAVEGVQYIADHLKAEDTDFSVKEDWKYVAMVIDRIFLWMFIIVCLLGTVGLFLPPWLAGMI
Chain of Neuronal acetylcholine receptor subunit alpha-7 (P36544 whole entry, the tested form may be a part): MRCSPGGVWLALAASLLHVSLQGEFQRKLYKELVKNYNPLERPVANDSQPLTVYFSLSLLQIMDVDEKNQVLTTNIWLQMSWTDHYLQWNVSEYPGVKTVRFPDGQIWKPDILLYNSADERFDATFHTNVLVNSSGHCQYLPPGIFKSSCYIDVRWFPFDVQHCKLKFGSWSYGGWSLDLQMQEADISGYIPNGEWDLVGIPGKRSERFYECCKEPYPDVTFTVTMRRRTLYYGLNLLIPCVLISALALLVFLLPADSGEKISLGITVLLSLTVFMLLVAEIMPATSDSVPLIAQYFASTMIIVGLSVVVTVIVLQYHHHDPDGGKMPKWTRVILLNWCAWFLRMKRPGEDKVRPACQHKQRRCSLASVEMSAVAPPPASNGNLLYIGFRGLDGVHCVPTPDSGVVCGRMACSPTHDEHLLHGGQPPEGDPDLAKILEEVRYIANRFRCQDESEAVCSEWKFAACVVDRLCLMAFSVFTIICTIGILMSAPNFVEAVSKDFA

Row | Structure (SMILES) | EC50 [1] | Ratio IC50 (Homo sapiens) | Emax [2] | EC50 ([3]; read-out: EC50) | EC50 ([3]; read-out: pEC50 (converted)) | pEC50 [3]
1 | CCC(C)(C)c1[nH]c2cc(Br)ccc2c1CCNC | 25.7 µM | 190 | 290% | 0.1 µM | 0.138 µM | –
2 | CCCc1[nH]c2ccccc2c1CCNC | 44.7 µM | – | – | – | – | inactive
3 | C=CC(C)(C)c1[nH]c2ccccc2c1CCNC | 7.76 µM | – | 250% | 6.77 µM | 7.24 µM | –
4 | C=CC(C)(C)c1[nH]c2cc(Br)ccc2c1CCN | 5.75 µM | – | – | – | 0.513 µM | –
5 | CNCCc1c(C(C)(C)C)[nH]c2ccccc12 | 4.79 µM | – | – | – | 3.98 µM | –
6 | CCC(C)c1[nH]c2ccccc2c1CCNC (racemic) | 9.77 µM | – | – | – | – | inactive
7 | CNCCc1c[nH]c2cc(Br)ccc12 | 11 µM | – | – | – | – | inactive
8 | CCC(C)(C)c1[nH]c2ccccc2c1CCNC | 20.4 µM | – | 260% | 1.22 µM | 3.02 µM | –
9 | CNCCc1c(C(C)C)[nH]c2ccccc12 | – | – | – | – | – | inactive
10 | CCCc1[nH]c2cc(Br)ccc2c1CCNC | 20.9 µM | – | – | – | – | inactive
11 | C=CC(C)(C)c1[nH]c2cc(Br)ccc2c1CCNC [DESFORMYLFLUSTRABROMINE HYDROCHLORIDE] | 1.86 µM | – | – | 0.32 µM | 0.331 µM | –
12 | C=CCc1[nH]c2cc(Br)ccc2c1CCNC | 29.5 µM | – | – | – | – | inactive
